Assay results: ChEMBL document CHEMBL4823251, “Structure-Based Exploration of Selectivity for ATM Inhibitors in Huntington's Disease” (J Med Chem, 2021)
In brackets after ≈: the same amount, converted by molar mass.

Assays:
[1] = molecular target: Phosphatidylinositol 3-kinase catalytic subunit type 3 (Homo sapiens, UniProt Q8NEB9); experiment: Inhibition of full length recombinant GST-tagged human VPS34 expressed in baculovirus expression system using PI/PS as substrate incubated for 60 mins in presence of ATP at Km concentration by luminescence assay
[2] = Kinetic solubility of the compound in pH 7.4 PBS buffer incubated for 2 hrs using orbital shaker by LC-UV mass spectrometry; format: physicochemical; details: read-out: Kinetic_solubility
Outline: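 Shaken on an orbital shaker for 2 h at room temperature, then filtered. Filtrate analysed by LC-UV with MS confirmation, calibrated against 200 μM and 10 μM DMSO dilutions.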

[3] = molecular target: T1, Serine-protein kinase ATM (Homo sapiens, UniProt Q13315); experiment: Inhibition of full length recombinant FLAG-tagged human ATM assessed as decrease in p53 S15 phosphorylation using full length myc-tagged p53 as substrate incubated for 30 mins in presence of ATP by ELISA
Outline: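 Buffer was 25 mM HEPES pH 7.5 with MgCl₂, MnCl₂, Brij-35, glycerol, BSA and DTT (0.1% DMSO); reaction ran 30 min at 20 °C and was stopped with 70 mM EDTA. Product captured on anti-myc-coated plates and detected with anti-p53 pS15, HRP secondary and TMB, absorbance at 450 nm.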

Homo sapiens = organism: Homo sapiens; experiment: Selectivity ratio of Ki for full length recombinant GST-tagged VPS34 expressed in baculovirus expression system using PI/PS as substrate incubated for 60 mins in presence of ATP at Km concentration by luminescence assay to Ki for full length recombinant FLAG-tagged human ATM assessed as decrease in p53 S15 phosphorylation using full length myc-tagged p53 as substrate incubated for 30 mins in presence of ATP by ELISA
Outline: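 ADP-Glo luminescence read-out. ATM reaction: 0.75 nM enzyme, 25 nM myc-p53, 10 μM ATP, 30 min at 20 °C, p53 S15 phosphorylation by ELISA. Ki values are means of at least two experiments.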

[4] = Intrinsic clearance in C57Bl/6 mouse pooled liver microsomes at 1 uM measured up to 40 mins in presence of NADPH by LC-MS/MS analysis; format: ADME, Microsome; details: read-out: CLH
Outline: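 Reaction started with 1 mM NADPH. Sampled at 0, 5, 10, 20 and 40 min, quenched in acetonitrile with internal standard, and analysed by LC–MS/MS.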

[5] = Apparent permeability across apical to basolateral side in MDCK-MDR1 cells after 1 hr by LC-MS/MS analysis; format: ADME, cell-based, Canis lupus familiaris; details: dog
Outline: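 MDCKII-MDR1 and wild-type cells seeded at 2 × 10⁵ cells/well on Transwells and cultured 3 days. Test compound at 10 μM in HBSS with 25 mM HEPES, pH 7.4, added apical or basolateral in duplicate. Lucifer yellow used as integrity check; wells above 100 nm/s rejected. Sampled after 1 h at 37 °C and quantified by LC–MS/MS. Papp taken from the apical-to-basal direction.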

[6] = Effective efflux ratio of apparent permeability across basolateral to apical over apical to basolateral side in MDCK-MDR1 cells assessed as efflux ratio after 1 hr by LC-MS/MS analysis; format: ADME, cell-based, Canis lupus familiaris; details: dog, mdck-mdr1, 1 h
Outline: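 MDCKII MDR1 and wild-type cells seeded at 2 × 10⁵ cells/well in Transwells, cultured 3 days. Test compounds 10 μM in HBSS with 25 mM HEPES pH 7.4, dosed apical or basolateral in duplicate, 1 h at 37 °C. Lucifer yellow monolayer check, wells above 100 nm/s rejected. LC–MS/MS read-out. ER = Papp B>A/A>B. EER = MDR1 ER over wild-type ER.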

[7] = molecular target: T1, Serine-protein kinase ATM; experiment: Inhibition of ATM in human U2OS cells assessed as reduction in etoposide-stimulated KAP1 phosphorylation incubated for 60 mins by immunoreactivity assay; format: cell-based
Outline: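 U2OS cells plated overnight at 6k cells/well (37 °C, 5% CO₂), then treated with compound titrations (0.3% DMSO) plus 100 μM etoposide for 60 min. Cells fixed in cold methanol and stained for phospho-KAP1 and total KAP1 using IRDye secondaries on a LI-COR Odyssey. IC50 is the mean of at least two experiments.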

Sequence of Phosphatidylinositol 3-kinase catalytic subunit type 3 (Q8NEB9 whole entry): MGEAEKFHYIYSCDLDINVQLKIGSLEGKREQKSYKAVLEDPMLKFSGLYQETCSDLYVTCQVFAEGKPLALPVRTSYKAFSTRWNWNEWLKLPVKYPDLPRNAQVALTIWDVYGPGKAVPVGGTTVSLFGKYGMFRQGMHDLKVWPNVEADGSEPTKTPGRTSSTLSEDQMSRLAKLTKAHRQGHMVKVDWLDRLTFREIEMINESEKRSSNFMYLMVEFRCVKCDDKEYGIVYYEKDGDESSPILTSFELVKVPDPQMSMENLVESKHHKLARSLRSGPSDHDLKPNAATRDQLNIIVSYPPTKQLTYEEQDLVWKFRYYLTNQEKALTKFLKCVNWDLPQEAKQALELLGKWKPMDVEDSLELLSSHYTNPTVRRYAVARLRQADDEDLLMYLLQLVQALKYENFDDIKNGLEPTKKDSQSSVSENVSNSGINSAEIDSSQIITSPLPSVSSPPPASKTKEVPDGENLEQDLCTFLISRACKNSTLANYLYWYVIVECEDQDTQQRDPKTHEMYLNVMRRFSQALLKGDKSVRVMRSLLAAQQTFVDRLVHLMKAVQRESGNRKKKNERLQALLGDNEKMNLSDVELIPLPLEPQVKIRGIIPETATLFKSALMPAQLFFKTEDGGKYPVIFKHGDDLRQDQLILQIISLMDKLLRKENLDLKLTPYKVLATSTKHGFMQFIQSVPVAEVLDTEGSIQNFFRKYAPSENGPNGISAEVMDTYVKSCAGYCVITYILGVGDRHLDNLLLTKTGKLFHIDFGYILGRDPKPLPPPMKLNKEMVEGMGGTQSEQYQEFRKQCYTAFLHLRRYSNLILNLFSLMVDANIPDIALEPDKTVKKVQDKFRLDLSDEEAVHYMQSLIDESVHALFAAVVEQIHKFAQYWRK
T1 sequence (Q13315 whole entry): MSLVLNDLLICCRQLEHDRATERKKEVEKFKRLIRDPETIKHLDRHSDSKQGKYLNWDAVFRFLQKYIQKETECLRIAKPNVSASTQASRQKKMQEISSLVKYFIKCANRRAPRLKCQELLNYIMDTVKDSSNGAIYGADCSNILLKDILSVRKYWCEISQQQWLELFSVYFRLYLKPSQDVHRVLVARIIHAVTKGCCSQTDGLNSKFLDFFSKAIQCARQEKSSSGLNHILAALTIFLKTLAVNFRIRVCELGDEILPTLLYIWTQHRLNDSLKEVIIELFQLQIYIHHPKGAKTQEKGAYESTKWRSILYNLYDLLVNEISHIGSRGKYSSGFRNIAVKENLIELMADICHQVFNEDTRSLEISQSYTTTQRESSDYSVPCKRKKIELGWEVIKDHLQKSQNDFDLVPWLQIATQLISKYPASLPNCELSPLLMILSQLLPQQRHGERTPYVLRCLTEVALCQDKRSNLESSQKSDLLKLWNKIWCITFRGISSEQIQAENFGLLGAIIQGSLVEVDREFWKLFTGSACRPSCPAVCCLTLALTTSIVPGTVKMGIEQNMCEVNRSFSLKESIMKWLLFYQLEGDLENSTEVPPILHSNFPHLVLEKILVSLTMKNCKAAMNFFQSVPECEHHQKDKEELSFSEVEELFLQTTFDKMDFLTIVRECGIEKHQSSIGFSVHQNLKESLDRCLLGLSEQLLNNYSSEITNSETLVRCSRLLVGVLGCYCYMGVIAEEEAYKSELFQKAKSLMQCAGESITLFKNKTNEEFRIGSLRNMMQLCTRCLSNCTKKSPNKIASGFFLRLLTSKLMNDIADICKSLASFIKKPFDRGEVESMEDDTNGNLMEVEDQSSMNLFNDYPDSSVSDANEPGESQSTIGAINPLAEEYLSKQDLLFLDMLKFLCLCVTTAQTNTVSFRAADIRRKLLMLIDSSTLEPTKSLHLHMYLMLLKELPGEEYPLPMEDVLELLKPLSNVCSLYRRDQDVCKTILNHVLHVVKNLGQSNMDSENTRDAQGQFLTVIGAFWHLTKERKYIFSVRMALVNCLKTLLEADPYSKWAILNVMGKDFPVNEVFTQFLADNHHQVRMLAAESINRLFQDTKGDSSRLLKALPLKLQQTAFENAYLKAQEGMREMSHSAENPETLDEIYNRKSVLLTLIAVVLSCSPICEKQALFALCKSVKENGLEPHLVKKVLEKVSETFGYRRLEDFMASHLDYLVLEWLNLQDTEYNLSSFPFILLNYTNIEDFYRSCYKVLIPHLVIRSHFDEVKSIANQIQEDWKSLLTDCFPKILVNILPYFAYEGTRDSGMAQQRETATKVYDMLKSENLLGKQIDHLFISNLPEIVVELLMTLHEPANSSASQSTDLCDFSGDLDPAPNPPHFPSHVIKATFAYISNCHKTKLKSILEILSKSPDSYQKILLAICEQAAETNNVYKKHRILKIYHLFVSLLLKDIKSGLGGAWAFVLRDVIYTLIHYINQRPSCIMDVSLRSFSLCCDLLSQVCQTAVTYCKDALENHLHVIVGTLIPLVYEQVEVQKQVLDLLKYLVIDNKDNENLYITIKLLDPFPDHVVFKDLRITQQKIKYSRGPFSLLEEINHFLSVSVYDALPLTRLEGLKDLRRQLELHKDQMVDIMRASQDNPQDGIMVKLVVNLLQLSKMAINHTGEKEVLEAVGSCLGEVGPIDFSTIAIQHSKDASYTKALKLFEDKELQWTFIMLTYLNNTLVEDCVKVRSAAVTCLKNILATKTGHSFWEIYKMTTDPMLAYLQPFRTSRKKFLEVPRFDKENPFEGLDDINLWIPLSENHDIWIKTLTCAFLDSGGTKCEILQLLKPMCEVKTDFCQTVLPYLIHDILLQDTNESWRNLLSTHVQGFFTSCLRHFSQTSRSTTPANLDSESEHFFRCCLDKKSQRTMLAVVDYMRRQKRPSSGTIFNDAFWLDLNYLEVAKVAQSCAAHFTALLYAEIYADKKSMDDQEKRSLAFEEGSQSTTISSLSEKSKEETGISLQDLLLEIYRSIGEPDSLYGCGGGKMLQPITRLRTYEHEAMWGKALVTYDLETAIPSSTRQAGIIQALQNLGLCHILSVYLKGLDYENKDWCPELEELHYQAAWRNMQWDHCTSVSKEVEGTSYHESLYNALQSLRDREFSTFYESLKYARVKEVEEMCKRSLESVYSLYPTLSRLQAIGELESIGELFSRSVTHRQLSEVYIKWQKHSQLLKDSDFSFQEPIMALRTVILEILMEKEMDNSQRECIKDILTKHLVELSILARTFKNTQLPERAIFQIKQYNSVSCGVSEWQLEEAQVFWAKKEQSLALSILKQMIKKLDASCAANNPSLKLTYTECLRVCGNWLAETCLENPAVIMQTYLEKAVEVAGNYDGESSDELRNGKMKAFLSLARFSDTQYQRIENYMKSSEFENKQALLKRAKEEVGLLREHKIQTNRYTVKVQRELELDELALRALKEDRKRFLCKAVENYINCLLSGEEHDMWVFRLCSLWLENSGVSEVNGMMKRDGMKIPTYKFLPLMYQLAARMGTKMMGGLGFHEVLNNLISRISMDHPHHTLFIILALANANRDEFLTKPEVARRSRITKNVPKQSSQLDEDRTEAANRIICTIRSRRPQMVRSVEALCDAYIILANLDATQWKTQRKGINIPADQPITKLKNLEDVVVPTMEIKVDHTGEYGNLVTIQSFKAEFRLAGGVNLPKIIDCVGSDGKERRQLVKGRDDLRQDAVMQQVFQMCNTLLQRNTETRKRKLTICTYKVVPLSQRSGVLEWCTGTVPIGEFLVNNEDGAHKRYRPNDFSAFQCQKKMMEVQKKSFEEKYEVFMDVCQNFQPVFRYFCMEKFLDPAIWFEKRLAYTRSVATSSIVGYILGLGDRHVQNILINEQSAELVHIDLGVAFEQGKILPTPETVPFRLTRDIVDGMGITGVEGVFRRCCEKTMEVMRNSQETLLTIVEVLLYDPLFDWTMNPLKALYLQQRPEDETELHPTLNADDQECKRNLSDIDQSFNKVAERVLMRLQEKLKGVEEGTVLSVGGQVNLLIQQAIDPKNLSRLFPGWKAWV

Compound | Ki [1] [nM] | solubility kinetic at 2 h [2] [µg/mL] | Ki [3] [nM] | Ratio Ki (Homo sapiens) | CLint scaled at 1 µM [4] [mL/min/kg] | Papp A→B at 1 h [5] [×10⁻⁶ cm/s] | Ratio [6] | IC50 [7] [nM]
O=c1cc(N2CCOCC2)nc(N2C[C@@H]3C[C@@H]3[C@@H]2Cc2ccccc2)[nH]1 | 5 | < 2 | 0.6 | 8 |  |  |  | 
O=c1cc(N2CCOCC2)cc(N2CCC[C@@H]2Cc2ccccc2)[nH]1 | 9 | > 68 | 6 | 1 | 115 | 59.9 | 4.8 | 
COc1ccc2c(c1)Cc1cccc(-c3cc(N4CCOCC4)cc(=O)[nH]3)c1S2 | 130 | 14 (≈ 34.4 µM) | 4 | 33 |  |  |  | 880
C[C@@H]1CN(c2cc(=O)[nH]c(N3CCCCC[C@@H]3Cc3ccccc3)n2)CCO1 | 840 | 11 (≈ 28.8 µM) | 1 | 840 |  |  |  | 
COc1ccc2c(c1)Cc1cccc(-c3nc(O)cc(N4CCOCC4)n3)c1S2 | > 5000 | 2 (≈ 4.91 µM) | > 1600 |  |  |  |  | > 30000
COc1ccc2c(c1)Cc1cccc(-c3cc(N4CCOCC4)cc(OC)n3)c1S2 | > 5000 | < 2 | > 1600 | > 3 |  |  |  | > 30000
Oc1cc(N2CCOCC2)nc(N2CCC[C@@H]2Cc2ccccc2)n1 | 16 | 34 (≈ 99.9 µM) | 1 | 16 | 261 | 77.5 | 4.5 | 500
O=c1cc(N2CCOCC2)nc(N2C[C@H]3C[C@H]3[C@@H]2Cc2ccccc2)[nH]1 | 21 | 54 (≈ 153 µM) | 0.2 | 105 |  |  |  | 130
C[C@@H]1CN(c2cc(=O)[nH]c(N3C[C@@H]4C[C@@H]4[C@@H]3Cc3ccccc3)n2)CCO1 | 1500 | < 2 | 0.9 | 1700 |  |  |  | 
Oc1cc(N2CCC[C@@H]2Cc2ccccc2)nc(N2CCOCC2)n1 | 270 | 59 (≈ 173 µM) | 87 | 3 |  |  |  | > 30000
COc1ccc2c(c1)Cc1cccc(-c3cc(=O)cc(N4CCOCC4)[nH]3)c1S2 |  | 3 (≈ 7.38 µM) | 110 |  |  |  |  | > 30000
O=c1cc(N2CCOCC2)nc(N2CCCCC[C@@H]2Cc2ccccc2)[nH]1 | 8 | 48 (≈ 130 µM) | 0.1 | 80 | 287 | 58.1 | 3.1 | 200
O=c1cc(N2CCOCC2)cc(N2CCC[C@H]2Cc2ccccc2)[nH]1 | 630 | > 55 | > 900 | > 1 |  |  |  | > 30000
COc1ccc2c(c1)Cc1cccc(-c3cc(N4CCOCC4)cc(=O)n3C)c1S2 | 910 | 10 (≈ 23.8 µM) | > 1200 | > 1 |  |  |  | > 30000
C[C@@H]1CN(c2cc(N3C[C@H]4C[C@H]4[C@@H]3Cc3ccccc3)[nH]c(=O)c2)CCO1 | > 5000 | 62 (≈ 170 µM) |  |  |  |  |  | 
O=c1cc(N2CCOCC2)cc(N2CCCC2Cc2ccccc2)[nH]1 (racemic) | 49 | > 68 | 30 | 2 |  |  |  | 4000
COc1ccc2c(c1)Cc1cccc(-c3cc(N4CCOCC4)nc(O)n3)c1S2 | 3300 | < 2 | 160 | 21 |  |  |  | > 30000
O=c1cc(N2CCOCC2)cc(N2CCC(F)(F)[C@@H]2Cc2ccccc2)[nH]1 | 39 | 65 (≈ 173 µM) | 6 | 6.5 | < 65 | 75.2 | 2.6 | 
O=c1cc(N2CCOCC2)cc(N2C[C@@H]3C[C@@H]3[C@@H]2Cc2ccccc2)[nH]1 | 4 | 52 (≈ 148 µM) | 0.3 | 13 | 177 | 81.2 | 2.9 | 150
COc1ccc2c(c1)Cc1cccc(-c3cc(N4CCOCC4)[nH]c(=O)c3)c1S2 |  |  | > 1000 |  |  |  |  | > 30000
C[C@@H]1CN(c2cc(=O)[nH]c(N3C[C@H]4C[C@H]4[C@@H]3Cc3ccccc3)n2)CCO1 | 880 | 48 (≈ 131 µM) | 2 | 490 |  |  |  | 
COc1ccc2c(c1)Cc1cccc(-c3cc(O)nc(N4CCOCC4)n3)c1S2 | 35 | 4 (≈ 9.82 µM) | 25 | 1 |  |  |  | 6700
C[C@@H]1CN(c2cc(N3CCCCC[C@@H]3Cc3ccccc3)[nH]c(=O)c2)CCO1 | 1800 | 70 (≈ 183 µM) | 1 | 200 |  |  |  | 1600
O=c1cc(N2CCOCC2)cc(N2CC[C@@H](F)[C@@H]2Cc2ccccc2)[nH]1 | 110 | > 71 | 3 | 43 | < 65 | 51.8 | 7.2 | 1300
O=c1cc(N2CCOCC2)cc(N2CCC(Cc3ccccc3)C2)[nH]1 (configuration not stated) |  | 5 (≈ 14.7 µM) | > 1200 |  |  |  |  | > 30000
CO[C@@H]1CCN(c2cc(N3CCOCC3)cc(=O)[nH]2)[C@H]1Cc1ccccc1 |  | 72 (≈ 195 µM) | 23 |  | < 65 | 31.9 | 12 | 3500
